Source: PubChem BioAssay (several laboratories)
In the library only some 4% were active in any assay of this set; here they are far more common.
GPR7 antag: human neuropeptides B/W receptor 1 antagonism | GPR7-expressing cells, fluorescence antagonist assay | inhibition, % at 4.4 µM | 290,000 tested, 1.1% active; in the data active = inhibition above about 16%, passing the limit was not always enough;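 note: cells stimulated with the agonist NPW; 0% = agonist with vehicle and 100% = vehicle without agonist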
Target sequence (P48145 whole entry, looked up): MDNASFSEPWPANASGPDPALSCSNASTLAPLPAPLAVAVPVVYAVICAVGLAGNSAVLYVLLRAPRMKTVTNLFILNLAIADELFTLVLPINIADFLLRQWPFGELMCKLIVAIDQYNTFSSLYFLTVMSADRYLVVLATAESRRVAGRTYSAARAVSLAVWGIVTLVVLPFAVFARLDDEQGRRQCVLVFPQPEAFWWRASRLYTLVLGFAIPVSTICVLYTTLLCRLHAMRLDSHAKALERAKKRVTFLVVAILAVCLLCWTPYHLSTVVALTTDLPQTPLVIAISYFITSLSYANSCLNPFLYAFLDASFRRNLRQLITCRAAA
TAAR1 antagonist: antagonists of human TAAR1; Q96RJ0; CHO RD-HGA16 TAAR1, Fluo-8 calcium fluorescence, antagonist; inhibition, % at 3 µM; 360,000 tested, 1.5% active;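 active = inhibition above a per-plate cutoff, the mean inhibition of test compounds on that plate plus 3 SD, cut at about 49% in these data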;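 note: 0% = DMSO plus EC80 beta-PEA response and 100% = DMSO alone without agonist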
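System: CHO RD-HGA16 cells bearing hTAAR1. Reagent: EC80 β-phenethylamine stimulus. Schedule: seeding 17-24 h prior, 75-min 37 °C, 30-min RT dye loading. Signal: Fluo-8 intracellular calcium dye fluorescence, real-time kinetic reads. Read-out: % inhibition from peak post-agonist over basal fluorescence ratio. Benchmarks: vehicle wells and EC80 agonist wells. Replicates: n of 1.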
DAGLB inhibitor: blocks human DAGLB lipase activity | Q8NCG7 | HEK293T DAGLB membrane lysate, EnzChek fluorogenic substrate | inhibition, % at 5.17 µM | 340,000 tested, 0.059% active; in the data active = inhibition above about 34%;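 note: 0% = enzyme with vehicle and 100% = wells lacking enzyme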
MPTP inh: inhibitors of mitochondrial permeability transition pore | isolated mouse mitochondria, Ca2+ swelling absorbance, 30 min | inhibition, % at 10 µM | 360,000 tested, 1.4% active | AID 602449;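 active = inhibition of 50% or more, scaled per plate between neutral and stimulator controls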;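 note: 0% = DMSO wells given calcium and 100% = 1 mM EGTA wells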
TAAR1 agonist: agonists of human TAAR1; activation, % at 3 µM; 360,000 tested, 0.99% active; AID 624467; Q96RJ0; CHO RD-HGA16 TAAR1, Fluo-8 calcium fluorescence; vehicle wells 0%, saturating PEA agonist 100%;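 active = activation above the mean activation of all test compounds in the run plus 3 SD, cut at about 38% in these data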
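Test system: RD-HGA16 (CHO) cells co-expressing Gα16 and hTAAR1 | Doses: Single dose, 3 µM | Schedule: 17-24 h seeding, 75 min 37 °C dye, 30 min RT | Evaluation: % activation from peak over basal fluorescence ratio, DMSO-to-PEA scaled | Technique: Kinetic Fluo-8 calcium fluorescence | Benchmarks: Low control DMSO, high control PEA (EC100)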
An asterisk follows results filed as active; ! = not confirmed by another sample.

For NC(=Nc1c([N+](=O)[O-])cnc2ccccc12)N1CCOCC1 the results were TAAR1 antagonist -17, MPTP inh 0 and TAAR1 agonist 1.
`Cc1sc2ncn(CC(=O)NCCc3ccccc3)c(=O)c2c1C` gave GPR7 antag -5, TAAR1 antagonist 12, DAGLB inhibitor 3, MPTP inh 1 and TAAR1 agonist 42*.
COc1cccc(CN2CCC2(C)C(=O)Nc2cnc3ccccc3c2)c1F (centres undefined) was read as TAAR1 antagonist 53*, MPTP inh 0 and TAAR1 agonist 2.
`c1ccc(-c2ccc(C(c3ccccc3)n3ccnc3)cc2)cc1` (centres undefined) gave GPR7 antag 36*!, TAAR1 antagonist 35, DAGLB inhibitor -4, MPTP inh 0 and TAAR1 agonist 1.
Screening OC(c1ccccc1)(c1ccccc1)C1CCN(CCCOc2ccc3c(c2)CCCC3)CC1 returned TAAR1 antagonist 40, MPTP inh 8 and TAAR1 agonist 42*.
For COCCCNC(=O)c1cn(C)c(=O)c2c1c1ccccc1n2C the results were GPR7 antag -15, TAAR1 antagonist -20, DAGLB inhibitor -2, MPTP inh -1 and TAAR1 agonist 6.
COc1ccc(CCNC(=O)Cn2cnc3sc(C)c(-c4ccc(F)cc4)c3c2=O)cc1OC was read as GPR7 antag -9, TAAR1 antagonist 11, DAGLB inhibitor 0, MPTP inh 1 and TAAR1 agonist 54*.
CCN(CC)S(=O)(=O)c1ccc(N2CCOCC2)c(NC(=O)c2cccc3c(=O)c(C)c(-c4ccccc4)oc23)c1 was read as TAAR1 antagonist 54*, DAGLB inhibitor 0, MPTP inh 0 and TAAR1 agonist 9.
O=S1(=O)N[C@@H](Cc2ccccc2)COc2cc(N3CCSCC3)ccc21 was read as TAAR1 antagonist -12, MPTP inh -1 and TAAR1 agonist 3.
Cc1ccc2nc(N(CCCN(C)C)C(=O)c3ccc(S(=O)(=O)N4CCCCCC4)cc3)sc2c1 was read as GPR7 antag 24, TAAR1 antagonist 15, DAGLB inhibitor -2, MPTP inh 0 and TAAR1 agonist 50*.
Screening CC(C)COc1nc2c(c(=O)n(C)c(=O)n2C)n1C returned GPR7 antag active, TAAR1 antagonist -6, DAGLB inhibitor 1, MPTP inh -1 and TAAR1 agonist 5.
Cc1ccc(S(=O)(=O)N(C)C)cc1NC(=O)COC(=O)CSc1ccccc1 was read as TAAR1 antagonist -11, DAGLB inhibitor 1, MPTP inh -1 and TAAR1 agonist 1.
O=C(NCc1ccccc1C(F)(F)F)c1cccc2c1C(=O)c1ccc(N3CCOCC3)cc1S2(=O)=O was read as TAAR1 antagonist 56*, DAGLB inhibitor -1, MPTP inh 2 and TAAR1 agonist 20.
For C[C@H](O)[C@@H]1C(=O)N2CCc3c([nH]c4c(-c5ccccc5)cccc34)[C@@H]2C[C@@H]1N(C)C(=O)OCc1ccccc1 the results were TAAR1 antagonist 12 and TAAR1 agonist 4.
CCOC(=O)c1c(NC(=O)CSc2nnc(-c3ccco3)o2)sc(C(C)=O)c1C was read as GPR7 antag -3, TAAR1 antagonist -1, DAGLB inhibitor -4, MPTP inh 10 and TAAR1 agonist 11.
For O=C(O)c1cc(-n2nnnc2SCc2ccc([N+](=O)[O-])cc2)ccc1Cl the results were GPR7 antag -6, TAAR1 antagonist 13, DAGLB inhibitor -3, MPTP inh 0 and TAAR1 agonist 0.
O=C1NC[C@@H](CCCCN2C[C@H](Cc3ccc(O)cc3)N(CC3CCCCC3)C(=O)C2=O)N(CCC2CCCCC2)C1=O was read as TAAR1 antagonist -4, MPTP inh -3 and TAAR1 agonist 43*.
Cc1cc(C)c(C#N)c(SCC(O)COc2ccc(Br)cc2)n1 (centres undefined) was read as GPR7 antag -7, TAAR1 antagonist 56*, DAGLB inhibitor -15, MPTP inh 0 and TAAR1 agonist 0.
Cc1cc(C(=O)CSc2nc(N)cc(N)n2)c(C)n1CCc1ccc(F)cc1 was read as GPR7 antag 8, TAAR1 antagonist 17, DAGLB inhibitor 4, MPTP inh 10 and TAAR1 agonist 39*.
O=C(COC(=O)/C=C/c1ccco1)NCCc1ccccc1 was read as GPR7 antag -11, TAAR1 antagonist 47, DAGLB inhibitor -1, MPTP inh 0 and TAAR1 agonist 39*.
CCOc1ccc(-n2c(SCc3nc(-c4cccs4)no3)nnc2-c2ccncc2)cc1 was read as GPR7 antag 18*, TAAR1 antagonist -4, DAGLB inhibitor 1, MPTP inh 1 and TAAR1 agonist 7.
CN1OC[C@@H]2CN(C(=O)c3ccc(C#N)cc3)[C@H](c3cccc(Br)c3)C[C@@H]21 was read as TAAR1 antagonist -19 and TAAR1 agonist 1.
COc1ccccc1CNC(=O)COc1cc(O)c2c(c1)OC(C)(C)CC2=O was read as TAAR1 antagonist -9, MPTP inh 1 and TAAR1 agonist 0.
`Cc1cc2nc(-c3ccc(SCC(=O)Nc4ccc(S(=O)(=O)N5CCCC5)cc4)nc3)[nH]c2cc1C` gave GPR7 antag -7, TAAR1 antagonist 8, DAGLB inhibitor 2, MPTP inh 2 and TAAR1 agonist 0.
`COc1ccc(-c2ccc(C(=O)Nc3ccc4c(c3)OCO4)c3occc23)c(C)c1` gave TAAR1 antagonist -12, MPTP inh 0 and TAAR1 agonist 0.
CC(O)CN(CC(C)O)c1ccc2c(c1)Cc1cc([N+](=O)[O-])ccc1-2 (centres undefined) was read as TAAR1 antagonist 79*, DAGLB inhibitor 2, MPTP inh 4 and TAAR1 agonist 93*.
Screening C[C@]12Cc3ccccc3C1CC1=N[C@@H](c3ccccn3)O[C@@]13C[C@@H]2C(=O)N3C1CCN(Cc2ccccc2)CC1 (some centres undefined) returned TAAR1 antagonist 6 and TAAR1 agonist 1.
For COc1ccc(CCC2=NCCN2C(CC(C)C)c2nc3ccccc3[nH]2)cc1 (centres undefined) the results were TAAR1 antagonist 1, MPTP inh 0 and TAAR1 agonist 1.
Cc1ccc2nc(-c3cccc(Cl)c3)c(Cc3ccccc3C(F)(F)F)n2c1 was read as TAAR1 antagonist -16 and TAAR1 agonist 4.
CCC(C)(C)c1ccc(OCCCC[n+]2cccc(C)c2C)c(C(C)(C)CC)c1 was read as GPR7 antag 22*, TAAR1 antagonist -16, DAGLB inhibitor -2, MPTP inh 41 and TAAR1 agonist 21.
Screening O=C(N[C@H](Cc1ccccc1)C(=O)NCc1ccc(OC(F)(F)F)cc1)[C@H]1O[C@@H](n2ccc(=O)[nH]c2=O)[C@H](O)[C@@H]1O returned TAAR1 antagonist -16 and TAAR1 agonist 0.
For O=C(NC(=S)NNC(=O)c1cccs1)c1ccccc1 the results were GPR7 antag -11, TAAR1 antagonist 28, DAGLB inhibitor 2, MPTP inh -1 and TAAR1 agonist 37.
